The values below come from publication PMC6589821 (Bioorganic & medicinal chemistry, 2019).

Entries after “also recorded” stand apart in the source; their conditions may differ.

One data set relates to pseudotyped HIV. Particulars: earlier work; cited from earlier work.
In data set [1] the test system is HIV-1 FSS RNA. Description: SPR binding to immobilised HIV-1 FSS RNA. Conditions: for ka / kd: SPR, 1:1 Langmuir fit, average of four curves. For orientation: Surface plasmon resonance follows binding to a sensor surface in real time, without labels.
Another data set deals with HIV IIIB. Conditions: earlier work; cited from earlier work.
The next data set has as its system p160 Gag-Pol. Conditions: earlier work; cited from earlier work.
The subject of the next data set is HIV-1 AD.MDR01. Conditions: patient-derived strain; cited from earlier work.
Data set [2] has as its system hairpin derived from BDNF. Put plainly: Competition dialysis, BDNF mRNA hairpin. Type of data set: binding, human. Conditions: 2.0 μM compound, 2.5 μM RNA, 36 hours. The gist of the method:
(§1)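 RNA hairpins refolded at 2.5 μM in PBS with 1 mM EDTA (3 min 25 °C, 3 min 90 °C, 5 min 27 °C). Duplicate dialysis tubes (MWCO 3500) of RNA, plus an RNA-free control, dialysed 36 h against 2.0 μM test compound in PBS. Bound compound released with 1% Triton X-100 (final). Total compound per tube quantified by HPLC against a calibration curve.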

Another data set relates to IRF5 RNA. Description: Competition dialysis, IRF5 mRNA hairpin. It is filed as binding, human. Particulars: 2.0 μM compound, 2.5 μM RNA, 36 hours. The gist of the method:
as §1

Data set [3] concerns HIV-1 FSS RNA. Put plainly: Competitive SPR assay with excess yeast tRNA in solution. It is filed as binding. The gist of the method: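 Streptavidin was coupled by EDC/NHS onto a CM5 chip, then ethanolamine-blocked; about 2000 RU of biotinylated HIV-1 FSS RNA (refolded 3 min at 75 °C in HBS, pH 7.4) was captured on one flow cell. Analyte was injected with or without excess bulk yeast tRNA at 80 μL/min for 1 min in HBS. At least two injections per condition.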

Data set [4] deals with HIV-1 FSS RNA. Put plainly: Competition dialysis, HIV-1 FSS hairpin. Type of data set: binding. Conditions: 2.0 μM compound, 2.5 μM RNA, 36 hours, 8 competing human hairpins. Summed up:
as §1

The test system of another data set is HEK293FT cells. Description: WST-1 cytotoxicity assay. It is filed as cell-based. Conditions: 24 hours. In general terms: Tetrazolium dyes change colour on reduction, which living cells bring about.

Consider `CCc1nc2cc3ccccc3cc2cc1C(=O)N(C)[C@@H](CCn1cc(C[C@@H](C(=O)N2CCC[C@H]2C(=O)N(C)[C@@H](Cc2ccccc2)C(=O)NCCCN)N(C)C(=O)c2cc3cc4ccccc4cc3nc2CC)nn1)C(=O)N1CCC[C@H]1C(=O)N(C)[C@@H](Cc1ccccc1)C(=O)NCCCN` [Compound 3], for which, in the data set with pseudotyped HIV, the “effect on pseudotyped HIV” value was “inhibited both production and infectivity”. In the data set on HIV-1 FSS RNA [1], this molecule showed a ka of 190000 M⁻¹ s⁻¹ and a kd of 0.003 s⁻¹. For the same molecule, in the data set with HIV IIIB, the “inhibition of laboratory strain HIV-1 IIIB” value is on record as “inhibited”. Also, the “p160 Gag-Pol level in virus (Western blot)” value with p160 Gag-Pol is reported as “concentration-dependent increases in p160 Gag-Pol”. Also, the “inhibition of multidrug resistant strain” value in the data set with HIV-1 AD.MDR01 is reported as “inhibited”.

As to `CN(C(=O)c1cnc2ccccc2c1)[C@@H](CCn1cc(C[C@@H](C(=O)N2CCC[C@H]2C(=O)N(C)[C@@H](Cc2ccccc2)C(=O)NCCCN)N(C)C(=O)c2cnc3ccccc3c2)nn1)C(=O)N1CCC[C@H]1C(=O)N(C)[C@@H](Cc1ccccc1)C(=O)NCCCN` [Compound 6], the “fold lower affinity for the FSS than compound 3” value with HIV-1 FSS RNA [1] (KD ratio versus 3) came out at 4 fold. In addition, in the data set on HIV-1 FSS RNA [1], the ka was determined as 56600 M⁻¹ s⁻¹ and the kd is 0.00226 s⁻¹. In addition, the “binding in competition dialysis” value in data set [2] is recorded as “appreciably bound”. In addition, the “binding in competition dialysis” value in the data set on IRF5 RNA is reported as “appreciably bound”. In addition, the “change of binding constant with versus without excess tRNA” value in the data set with HIV-1 FSS RNA [3] (SPR traces with and without excess tRNA) is reported as “within statistical error; also recorded: little impact on binding”. Further, the “binding among hairpins in competition dialysis” value with HIV-1 FSS RNA [4] was “preferentially binds to HIV-1 FSS”.

As for `CN(C(=O)c1cnc2ccccc2c1)[C@@H](CCn1cc(C[C@@H](C(=O)N2C[C@H](O)C[C@H]2C(=O)N(C)[C@@H](Cc2ccccc2)C(N)=O)N(C)C(=O)c2cnc3ccccc3c2)nn1)C(=O)N1C[C@H](O)C[C@H]1C(=O)N(C)[C@@H](Cc1ccccc1)C(N)=O` [Compound 10], in the data set on HIV-1 FSS RNA [1] (KD ratio 10 versus 6), the “fold difference in KD between 10 and 6” value stood at 23 fold. In the data set on HIV-1 FSS RNA [1], this molecule showed a ka of 4090 M⁻¹ s⁻¹ and a kd of 0.00541 s⁻¹.

In the data set with HIV-1 FSS RNA [1], `CN(C(=O)c1cnc2ccccc2c1)[C@@H](CCn1cc(C[C@@H](C(=O)N2C[C@H](O)C[C@H]2C(=O)N(C)[C@@H](Cc2ccccc2)C(=O)NCCCN)N(C)C(=O)c2cnc3ccccc3c2)nn1)C(=O)N1C[C@H](O)C[C@H]1C(=O)N(C)[C@@H](Cc1ccccc1)C(=O)NCCCN` [Compound 7] returned a ka of 67400 M⁻¹ s⁻¹ and a kd of 0.00542 s⁻¹.

In the data set on HIV-1 FSS RNA [1], `CCc1nc2ccccc2cc1C(=O)N(C)[C@@H](CCn1cc(C[C@@H](C(=O)N2C[C@H](O)C[C@H]2C(=O)N(C)[C@@H](Cc2ccccc2)C(=O)NCCCN)N(C)C(=O)c2cc3ccccc3nc2CC)nn1)C(=O)N1C[C@H](O)C[C@H]1C(=O)N(C)[C@@H](Cc1ccccc1)C(=O)NCCCN` [Compound 5] returned a ka of 14900 M⁻¹ s⁻¹ and a kd of 0.0068 s⁻¹.

For the molecule `CCc1nc2cc3ccccc3cc2cc1C(=O)N[C@@H](C/C=C\C[C@H](NC(=O)c1cc2cc3ccccc3cc2nc1CC)C(=O)N1CCC[C@H]1C(=O)N[C@@H](Cc1ccccc1)C(=O)NCCCN)C(=O)N1CCC[C@H]1C(=O)N[C@@H](Cc1ccccc1)C(=O)NCCCN` [Compound 2], the “effect on pseudotyped HIV” value in the data set on pseudotyped HIV was “inhibited both production and infectivity”. In addition, the “p160 Gag-Pol level in virus (Western blot)” value in the data set on p160 Gag-Pol is “concentration-dependent increases in p160 Gag-Pol”.

In the data set on HIV-1 FSS RNA [1], `CCc1nc2ccccc2cc1C(=O)N(C)[C@@H](CCn1cc(C[C@@H](C(=O)N2CCC[C@H]2C(=O)N(C)[C@@H](Cc2ccccc2)C(N)=O)N(C)C(=O)c2cc3ccccc3nc2CC)nn1)C(=O)N1CCC[C@H]1C(=O)N(C)[C@@H](Cc1ccccc1)C(N)=O` [Compound 8] returned a ka of 1690 M⁻¹ s⁻¹ and a kd of 0.0207 s⁻¹.

In the case of `NC[C@@H]1O[C@H](O[C@H]2[C@@H](O)[C@H](O[C@@H]3[C@@H](O)[C@H](N)C[C@H](N)[C@H]3O[C@H]3O[C@H](CN)[C@@H](O)[C@H](O)[C@H]3N)O[C@@H]2CO)[C@H](N)[C@@H](O)[C@@H]1O` [Neomycin, neomycin, reference compound], the “SPR signal for HIV-1 FSS binding with tRNA” value in the data set on HIV-1 FSS RNA [3] (30 μM tRNA, 3-fold excess relative to neomycin) is “completely ablated”.

In the data set with HIV-1 FSS RNA [1], `CCc1nc2ccccc2cc1C(=O)N(C)[C@@H](CCn1cc(C[C@@H](C(=O)N2CCC[C@H]2C(=O)N(C)[C@@H](Cc2ccccc2)C(=O)NCCCN)N(C)C(=O)c2cc3ccccc3nc2CC)nn1)C(=O)N1CCC[C@H]1C(=O)N(C)[C@@H](Cc1ccccc1)C(=O)NCCCN` [Compound 4] came in with a ka of 64900 M⁻¹ s⁻¹ and a kd of 0.0237 s⁻¹. Besides, the “effect on cellular metabolism (WST-1)” value in the data set with HEK293FT cells was “significant effects below a concentration of 40 micromolar”.
